Laboratory results from ChEMBL document CHEMBL4184106, “Discovering alkylamide derivatives of bexarotene as new therapeutic agents against triple-negative breast cancer” (Bioorg Med Chem Lett, 2018).
The source made the active and inactive calls. The calls are words filed in the database; no cut-off is given here.

Columns and labels:
[1] = test system: BT-549; test: Cytotoxicity against human BT549 cells assessed as reduction in cell viability at 5 uM by MTT assay; type: functional
[2] = test system: MCF-10A; test: Cytotoxicity against human MCF10A cells assessed as reduction in cell viability by MTT assay; type: cell-based
[3] = test system: MCF-10A; test: Induction of apoptosis in human MCF10A cells assessed as ratio of cleaved caspase-3 to beta-actin level at 5 uM by western blot analysis (reference value: 1); type: cell-based
[4] = test system: MCF7; test: Induction of apoptosis in human MCF7 cells assessed as ratio of cleaved caspase-3 to beta-actin level at 5 uM by western blot analysis (reference value: 1); type: functional
[5] = test system: MDA-MB-231; test: Induction of apoptosis in human MDA-MB-231 cells assessed as ratio of cleaved caspase-8 to beta-actin level at 5 uM by western blot analysis (reference value: 1); type: functional
[6] = test system: BT-549; test: Induction of apoptosis in human BT549 cells assessed as ratio of cleaved caspase-8 to beta-actin level at 5 uM by western blot analysis (reference value: 1); type: functional
[7] = test system: MCF7; test: Induction of apoptosis in human MCF7 cells assessed as ratio of cleaved caspase-8 to beta-actin level at 5 uM by western blot analysis (reference value: 1); type: functional
[8] = test system: MDA-MB-231; test: Induction of apoptosis in human MDA-MB-231 cells assessed as ratio of cleaved caspase-9 to beta-actin level at 5 uM by western blot analysis (reference value: 1); type: functional
[9] = test system: BT-549; test: Induction of apoptosis in human BT549 cells assessed as ratio of cleaved caspase-9 to beta-actin level at 5 uM by western blot analysis (reference value: 1); type: functional
[10] = test system: BT-549; test: Induction of apoptosis in nuclear fractions of human BT549 cells assessed as ratio of cleaved PARP to beta-actin level at 5 uM by western blot analysis (reference value: 1); type: functional
[11] = test system: MCF7; test: Inhibition of colony formation in human MCF7 cells at 5 uM supplemented with fresh medium containing compound every 3 to 4 days for 7 days by crystal violet staining based adherent cell colony-forming assay; type: functional
Outline: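 MCF-7 cells were plated for adherent colony formation and treated for 7 days. Colonies were counted at the end of treatment and normalized to untreated samples.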

[12] = test system: MDA-MB-231; test: Inhibition of colony formation in human MDA-MB-231 cells at 2 uM supplemented with fresh medium containing compound every 3 days for 10 days by microscopic method based soft agar colony formation assay relative to control; type: functional
[13] = test system: MDA-MB-231; test: Anti-migratory activity against human MDA-MB-231 cells assessed as reduction in wound closure at 2 uM up to 24 hrs by wound-healing assay; type: functional, cell-based
Outline: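 MDA-MB-231 monolayer was scratched to make a wound gap. Cells were treated alongside a DMSO vehicle control, and migration into the gap was imaged at 24 h.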

[14] = test system: MCF7; test: Inhibition of mammosphere formation in human MCF7 cells at 2 uM after 7 days by microscopic method; type: functional, cell-based
Outline: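 MCF-7 cells were grown under mammosphere-forming conditions with compound. Spheres 60 μm or larger were counted for quantitation.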

[15] = test system: MCF7; test: Down regulation of c-Myc expression in human MCF7 cells at 5 uM by Western blot analysis; type: functional
Outline: (§1)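 MCF-7 cells were treated and lysates probed by Western blot for CSC-related markers, with β-actin as loading control. Band densitometry was normalized to DMSO-treated samples.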

[16] = test system: MCF7; test: Down regulation of KLF4 expression in human MCF7 cells at 5 uM by Western blot analysis; type: functional; outline: as §1
[17] = test system: MCF7; test: Down regulation of Sox-2 expression in human MCF7 cells at 5 uM by Western blot analysis; type: functional; outline: as §1
[18] = test system: MDA-MB-231; test: Down regulation of KLF4 expression in human MDA-MB-231 cells at 5 uM by Western blot analysis; type: functional
[19] = test system: MCF7; test: Inhibition of mammosphere formation in human MCF7 cells assessed as ratio of KLF4 to beta actin level at 5 uM by Western blot analysis (Rvb= 1); type: functional
Outline: (§2)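 Post-treatment cell lysates were probed by Western blot for CSC markers, with β-actin as the loading control. Band densitometry was normalized to DMSO-treated samples.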

[20] = test system: MCF7; test: Inhibition of mammosphere formation in human MCF7 cells assessed as ratio of Oct4A to beta actin level at 5 uM by Western blot analysis (Rvb= 1); type: functional; outline: as §2
[21] = test system: MCF7; test: Inhibition of mammosphere formation in human MCF7 cells assessed as ratio of Sox2 to beta actin level at 5 uM by Western blot analysis (Rvb= 1); type: functional; outline: as §2
[22] = test system: MDA-MB-231; test: Inhibition of mammosphere formation in human MDA-MB-231 cells assessed as ratio of C-Myc to beta actin level at 5 uM by Western blot analysis (Rvb= 1); type: functional; outline: as §2
[23] = test system: MDA-MB-231; test: Inhibition of mammosphere formation in human MDA-MB-231 cells assessed as ratio of KLF4 to beta actin level at 5 uM by Western blot analysis (Rvb= 1); type: functional; outline: as §2
[24] = test system: BT-549; test: Inhibition of mammosphere formation in human BT549 cells assessed as ratio of C-Myc to beta actin level at 5 uM by Western blot analysis (Rvb= 1); type: functional
[25] = test system: BT-549; test: Inhibition of mammosphere formation in human BT549 cells assessed as ratio of KLF4 to beta actin level at 5 uM by Western blot analysis (Rvb= 1); type: functional
[26] = test system: MDA-MB-231; test: Effect on epithelial-mesenchymal transition in human MDA-MB-231 cells assessed as ratio of E-cadherin to beta-actin level at 5 uM by Western blot analysis (reference value: 1); type: functional
[27] = test system: MDA-MB-231; test: Effect on epithelial-mesenchymal transition in human MDA-MB-231 cells assessed as ratio of vimentin to beta-actin level at 5 uM by Western blot analysis (reference value: 1); type: functional
[28] = test system: MDA-MB-231; test: Effect on epithelial-mesenchymal transition in human MDA-MB-231 cells assessed as ratio of slug to beta-actin level at 5 uM by Western blot analysis (reference value: 1); type: functional
[29] = test system: BT-549; test: Effect on epithelial-mesenchymal transition in human BT549 cells assessed as ratio of vimentin to beta-actin level at 5 uM by Western blot analysis (reference value: 1); type: functional
[30] = test system: BT-549; test: Effect on epithelial-mesenchymal transition in human BT549 cells assessed as ratio of slug to beta-actin level at 5 uM by Western blot analysis (reference value: 1); type: functional
[31] = test system: MDA-MB-231; test: Effect on beta-catenin translocation in cytosolic fraction of human MDA-MB-231 cells assessed as ratio of beta-catenin to beta-actin level at 5 uM by Western blot analysis (reference value: 1); type: functional
[32] = test system: MDA-MB-231; test: Effect on beta-catenin translocation in nuclear fraction of human MDA-MB-231 cells assessed as ratio of beta-catenin to beta-actin level at 5 uM by Western blot analysis (reference value: 1); type: functional
[33] = test system: BT-549; test: Effect on beta-catenin translocation in cytosolic fraction of human BT549 cells assessed as ratio of beta-catenin to beta-actin level at 5 uM by Western blot analysis (reference value: 1); type: functional
[34] = test system: BT-549; test: Effect on beta-catenin translocation in nuclear fraction of human BT549 cells assessed as ratio of beta-catenin to beta-actin level at 5 uM by Western blot analysis (reference value: 1); type: functional
[35] = test system: BT-549; test: Induction of apoptosis in nuclear fractions of human BT549 cells assessed as ratio of PARP to beta-actin level at 5 uM by western blot analysis (reference value: 1); type: functional

## C=C(c1ccc(C(=O)NCCN2CCCC2)cc1)c1cc2c(cc1C)C(C)(C)CCC2(C)C
[1]
  Activity: 60%
[2]
  Activity: Non-Toxic
[3]
  Ratio: 1
[4]
  Ratio: 1
[5]
  Ratio: 3.7
[6]
  Ratio: 1
[7]
  Ratio: 1
[8]
  Ratio: 1.7
[9]
  Ratio: 2.1
[10]
  Ratio: 2.5
[11]
  inhibition (INH): 80%
[12]
  inhibition (INH): 90%
[13]
  Activity: Active
[14]
  inhibition: Active
[15]
  Activity: 10 - 30%
[16]
  Activity: 10 - 30%
[17]
  Activity: 60%
[18]
  Activity: 50%
[19]
  Ratio: 0.7
[20]
  Ratio: 1.1
[21]
  Ratio: 0.4
[22]
  Ratio: 1.1
[23]
  Ratio: 0.5
[24]
  Ratio: 0.8
[25]
  Ratio: 0.8
[26]
  Ratio: 6.2
[27]
  Ratio: 0.3
[28]
  Ratio: 1
[29]
  Ratio: 1
[30]
  Ratio: 0.7
[31]
  Ratio: 2.1
[32]
  Ratio: 0.4
[33]
  Ratio: 2.4
[34]
  Ratio: 0.5
[35]
  Ratio: 0.9
